{"source": "ChEMBL document CHEMBL1240350", "about": "“In vitro activity of CEM-101 against Streptococcus pneumoniae and Streptococcus pyogenes with defined macrolide resistance mechanisms” (Antimicrob Agents Chemother, 2010)", "key": {"Streptococcus pyogenes [1]": {"test_system": "Streptococcus pyogenes", "assay": "Antibacterial activity against macrolide-susceptible Streptococcus pyogenes 2132 after 28 passages following overnight incubation by agar dilution method"}, "Streptococcus pyogenes [2]": {"test_system": "Streptococcus pyogenes", "assay": "Antibacterial activity against macrolide-resistant Streptococcus pyogenes 2011 harboring mef(A) gene after 35 passages following overnight incubation by agar dilution method"}, "Streptococcus pneumoniae [3]": {"test_system": "Streptococcus pneumoniae", "assay": "Antibacterial activity against macrolide-susceptible Streptococcus pneumoniae 1077 after 29 passages following overnight incubation by agar dilution method", "assay_type": "functional"}, "Streptococcus pyogenes [4]": {"test_system": "Streptococcus pyogenes", "assay": "Antibacterial activity against macrolide-resistant Streptococcus pyogenes 2094 harboring erm(A) gene after 34 passages following overnight incubation by agar dilution method"}, "Streptococcus pneumoniae [5]": {"test_system": "Streptococcus pneumoniae", "assay": "Antibacterial activity against macrolide-susceptible Streptococcus pneumoniae 7127 harboring S20N mutation in L4 ribosomal protein and A105V mutation in L22 ribosomal protein after 43 passages following overnight incubation by agar dilution method", "assay_type": "functional"}, "Streptococcus pneumoniae [6]": {"test_system": "Streptococcus pneumoniae", "assay": "Antibacterial activity against macrolide-susceptible Streptococcus pneumoniae 1077 after 49 passages following overnight incubation by agar dilution method", "assay_type": "functional"}, "Streptococcus pneumoniae [7]": {"test_system": "Streptococcus pneumoniae", "assay": "Antibacterial activity against macrolide-resistant Streptococcus pneumoniae 1076 harboring erm(B) and mef(A) gene after 18 passages following overnight incubation by agar dilution method", "assay_type": "functional"}, "[8]": {"assay": "Half life in human at 400 to 500 mg", "settings": "in vivo"}, "Streptococcus pneumoniae [9]": {"test_system": "Streptococcus pneumoniae", "assay": "Antibacterial activity against macrolide-resistant Streptococcus pneumoniae 3009 harboring mutation in 23S rRNA after 20 passages following overnight incubation by agar dilution method", "assay_type": "functional"}, "Streptococcus pyogenes [10]": {"test_system": "Streptococcus pyogenes", "assay": "Antibacterial activity against macrolide-resistant Streptococcus pyogenes 2094 harboring erm(A) gene after 43 passages following overnight incubation by agar dilution method"}, "Streptococcus pneumoniae [11]": {"test_system": "Streptococcus pneumoniae", "assay": "Antibacterial activity against macrolide-susceptible Streptococcus pneumoniae 7127 harboring S20N mutation in L4 ribosomal protein and A105V mutation in L22 ribosomal protein after 16 passages following overnight incubation by agar dilution method", "assay_type": "functional"}, "Streptococcus pyogenes [12]": {"test_system": "Streptococcus pyogenes", "assay": "Antibacterial activity against macrolide-resistant Streptococcus pyogenes 2368 harboring erm(B) gene after 18 passages following overnight incubation by agar dilution method"}, "Streptococcus pneumoniae [13]": {"test_system": "Streptococcus pneumoniae", "assay": "Antibacterial activity against macrolide-resistant Streptococcus pneumoniae 1635 harboring erm(A) gene after 32 passages following overnight incubation by agar dilution method", "assay_type": "functional"}, "Streptococcus pyogenes [14]": {"test_system": "Streptococcus pyogenes", "assay": "Antibacterial activity against macrolide-resistant Streptococcus pyogenes 2368 harboring erm(B) gene after 6 passages following overnight incubation by agar dilution method"}, "Streptococcus pneumoniae [15]": {"test_system": "Streptococcus pneumoniae", "assay": "Antibacterial activity against macrolide-resistant Streptococcus pneumoniae 2686 harboring mutation in L4 ribosomal protein after 25 passages following overnight incubation by […]", "assay_type": "functional", "method_in_brief": "(§1)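 S. pneumoniae parental strains were passaged daily in subinhibitory drug concentrations in cation-adjusted Mueller-Hinton broth with 5% lysed horse blood. Each passage was seeded from the tube 1 to 2 dilutions below the MIC whose turbidity matched the growth control. MICs of resistant clones were measured by CLSI macrodilution. Parent and clone identity was confirmed by PFGE of SmaI-digested DNA.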"}, "Streptococcus pyogenes [16]": {"test_system": "Streptococcus pyogenes", "assay": "Antibacterial activity against macrolide-resistant Streptococcus pyogenes 2094 harboring erm(A) gene after 22 passages following overnight incubation by agar dilution method"}, "Streptococcus pneumoniae [17]": {"test_system": "Streptococcus pneumoniae", "assay": "Antibacterial activity against macrolide-resistant Streptococcus pneumoniae 1076 harboring erm(B) and mef(A) gene after 14 passages following overnight incubation by agar dilution method", "assay_type": "functional"}, "Streptococcus pneumoniae [18]": {"test_system": "Streptococcus pneumoniae", "assay": "Antibacterial activity against macrolide-susceptible Streptococcus pneumoniae 7127 harboring S20N mutation in L4 ribosomal protein and A105V mutation in L22 ribosomal protein after 38 passages following overnight incubation […]", "assay_type": "functional", "method_in_brief": "as §1"}}}
{"smiles": "CC[C@H]1OC(=O)[C@H](C)[C@@H](O[C@H]2C[C@@](C)(OC)[C@@H](O)[C@H](C)O2)[C@H](C)[C@@H](O[C@@H]2O[C@H](C)C[C@H](N(C)C)[C@H]2O)[C@](C)(O)C[C@@H](C)CN(C)[C@H](C)[C@@H](O)[C@]1(C)O", "note": "[AZITHROMYCIN]", "values": [{"measurement": "MIC", "setting": "Streptococcus pyogenes [1]", "result": 1, "unit": "µg/mL"}, {"measurement": "MIC", "setting": "Streptococcus pyogenes [2]", "result": 32, "unit": "µg/mL"}, {"measurement": "MIC", "setting": "Streptococcus pneumoniae [3]", "result": "> 64", "unit": "µg/mL"}]}
{"smiles": "CCC[C@@H]1C[C@@H](C(=O)N[C@@H]([C@H]2O[C@H](SC)[C@H](O)[C@@H](O)[C@H]2O)[C@H](C)Cl)N(C)C1", "note": "[CLINDAMYCIN]", "values": [{"measurement": "MIC", "setting": "Streptococcus pyogenes [4]", "result": "> 64", "unit": "µg/mL"}, {"measurement": "MIC", "setting": "Streptococcus pneumoniae [5]", "result": 0.25, "unit": "µg/mL"}, {"measurement": "MIC", "setting": "Streptococcus pneumoniae [6]", "result": 4, "unit": "µg/mL"}]}
{"smiles": "CC[C@H]1OC(=O)[C@@](C)(F)C(=O)[C@H](C)[C@@H](O[C@@H]2O[C@H](C)C[C@H](N(C)C)[C@H]2O)[C@](C)(OC)C[C@@H](C)C(=O)[C@H](C)[C@H]2N(CCCCn3cc(-c4cccc(N)c4)nn3)C(=O)O[C@]12C", "note": "[SOLITHROMYCIN]", "values": [{"measurement": "MIC", "setting": "Streptococcus pneumoniae [7]", "result": 32, "unit": "µg/mL"}, {"measurement": "half-life", "setting": "[8]", "result": 5, "unit": "h"}, {"measurement": "MIC", "setting": "Streptococcus pneumoniae [9]", "result": 0.25, "unit": "µg/mL"}, {"measurement": "MIC", "setting": "Streptococcus pyogenes [10]", "result": 0.25, "unit": "µg/mL"}, {"measurement": "MIC", "setting": "Streptococcus pneumoniae [11]", "result": 0.125, "unit": "µg/mL"}, {"measurement": "MIC", "setting": "Streptococcus pyogenes [12]", "result": 8, "unit": "µg/mL"}, {"measurement": "MIC", "setting": "Streptococcus pneumoniae [13]", "result": 0.06, "unit": "µg/mL"}]}
{"smiles": "CC[C@H]1OC(=O)[C@H](C)C(=O)[C@H](C)[C@@H](O[C@@H]2O[C@H](C)C[C@H](N(C)C)[C@H]2O)[C@](C)(OC)C[C@@H](C)C(=O)[C@H](C)[C@H]2N(CCCCn3cnc(-c4cccnc4)c3)C(=O)O[C@]12C", "note": "[TELITHROMYCIN]", "values": [{"measurement": "MIC", "setting": "Streptococcus pyogenes [14]", "result": "> 64", "unit": "µg/mL"}, {"measurement": "MIC", "setting": "Streptococcus pneumoniae [15]", "result": 0.5, "unit": "µg/mL"}, {"measurement": "MIC", "setting": "Streptococcus pyogenes [16]", "result": 0.25, "unit": "µg/mL"}, {"measurement": "MIC", "setting": "Streptococcus pneumoniae [17]", "result": "> 64", "unit": "µg/mL"}, {"measurement": "MIC", "setting": "Streptococcus pneumoniae [18]", "result": 0.06, "unit": "µg/mL"}]}
